{"data": "Assay results gathered from unrelated publications", "matrix": "plasma"}
{"Compound": "CCCCC(=O)Nc1ccc(-c2ccc3ncn(CCC)c(=O)c3c2)cn1", "species": "male rat", "route": "oral", "dose": "10 mg/kg", "bioavailability [%]": 21.1}
{"Compound": "Cc1cc(S(=O)(=O)N[C@H]2CC[C@H](CN3CCN(c4cccc(NC5CCC(=O)NC5=O)c4)CC3)CC2)ccc1Nc1ncc(C(F)(F)F)c(N2CCC[C@](C)(O)C2)n1 (stereo partly shown)", "species": "rat", "route": "oral", "dose": "10 mg/kg", "bioavailability [%]": 13}
{"Compound": "O=C1CCC(N2Cc3cc(C4CCN(Cc5ccccc5)CC4)ccc3C2=O)C(=O)N1 (stereo not shown)", "species": "male Sprague-Dawley rat", "route": "oral", "dose": "3 mg/kg", "bioavailability [%]": 36.2}
{"Compound": "Cc1cc(S(=O)(=O)NC2CC(N3CCN(CC4CCN(c5ccc6c(c5F)n(C)c(=O)n6C5CCC(=O)NC5=O)CC4)CC3)C2)ccc1Nc1ncc(C(F)(F)F)c(N2CCCC(C)(O)C2)n1 (stereo not shown)", "species": "rat", "route": "oral", "dose": "10 mg/kg", "bioavailability [%]": 1}
{"Compound": "CC(C)C[C@H](NC(=O)NCc1cn(-c2ccccc2C(=O)OCn2cc(F)c(=O)[nH]c2=O)nn1)C(=O)NO", "species": "male Sprague-Dawley rat", "route": "oral", "dose": "50 mg/kg", "bioavailability [%]": "~0.64"}
{"Compound": "COc1cc(-c2cc(C(C)=O)n3ccccc23)c(OC)cc1Cn1ccnc1", "species": "male Sprague-Dawley rat", "route": "oral", "dose": "5 mg/kg", "bioavailability [%]": 50.3}
{"Compound": "Cc1cc(S(=O)(=O)N[C@H]2CC[C@H](CN3CCN(c4ccc(C5CCC(=O)NC5=O)c(Cl)c4)CC3)CC2)ccc1Nc1ncc(C(F)(F)F)c(N2CCC[C@](C)(O)C2)n1 (stereo partly shown)", "species": "rat", "route": "oral", "dose": "10 mg/kg", "bioavailability [%]": 25}
{"Compound": "C[C@H]1Oc2cc(cnc2N)-c2c(nn(C)c2C#N)CN(C)C(=O)c2ccc(F)cc21", "species": "Sprague-Dawley rat", "route": "oral", "bioavailability [%]": 8.6}
{"Compound": "COc1nc(-c2cccc(-c3ccccc3)c2C)ccc1CNCCNC(=O)CCCCCCCCCCC(=O)N1CCN(CCNC(=O)c2cc3c(=O)n4cccc(C)c4nc3n(CCc3cccs3)c2=N)CC1", "species": "male Sprague-Dawley rat", "route": "intraperitoneal", "dose": "4 mg/kg", "bioavailability [%]": 74.8}
{"Compound": "COc1ccc(N(Cc2csc(-c3ccccc3)n2)C(=O)CCCCCC(=O)NO)cc1", "species": "female Sprague-Dawley rat", "route": "oral", "bioavailability [%]": 10.3}
